Measurements published in ChEMBL document CHEMBL5032510, “Identification of Novel Fused Heteroaromatics-Based MALT1 Inhibitors by High-Throughput Screening to Treat B Cell Lymphoma” (J Med Chem, 2021).
Active and inactive are the calls of the source. The rule behind the calls is not given here.

Key:
[1] = Antiproliferative activity against human HBL1 cells assessed as inhibition of cell growth incubated for 72 hrs by Celltiter-Glo luminescent assay; assay type: functional
In short: (§1)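 Exponentially growing cells were seeded at 1 × 10⁴ per 100 μL. HBL-1 and TMD8 were kept in RPMI with 10% FBS, 2 mM glutamine and 10 mM HEPES; OCI-LY1 in Iscove's medium with 20% FBS; all at 37 °C and 5% CO2. Cells were exposed to DMSO or 2-fold serial dilutions from 100 μM for 72 h, in triplicate on one plate. CellTiter-Glo luminescence was read after 1 h. Growth inhibition was calculated against control, accounting for initial cell number, and GI50 was fitted.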

[2] = target: T1, Mucosa-associated lymphoid tissue lymphoma translocation protein 1 (Homo sapiens, UniProt Q9UDY8); assay: Inhibition of N-terminal his-tagged GCN4 leucine zipper fused human MALT1 […] expressed in Escherichia coli using Ac-LVSR-AMC as substrate by HTS assay
T1 sequence (Q9UDY8 whole entry): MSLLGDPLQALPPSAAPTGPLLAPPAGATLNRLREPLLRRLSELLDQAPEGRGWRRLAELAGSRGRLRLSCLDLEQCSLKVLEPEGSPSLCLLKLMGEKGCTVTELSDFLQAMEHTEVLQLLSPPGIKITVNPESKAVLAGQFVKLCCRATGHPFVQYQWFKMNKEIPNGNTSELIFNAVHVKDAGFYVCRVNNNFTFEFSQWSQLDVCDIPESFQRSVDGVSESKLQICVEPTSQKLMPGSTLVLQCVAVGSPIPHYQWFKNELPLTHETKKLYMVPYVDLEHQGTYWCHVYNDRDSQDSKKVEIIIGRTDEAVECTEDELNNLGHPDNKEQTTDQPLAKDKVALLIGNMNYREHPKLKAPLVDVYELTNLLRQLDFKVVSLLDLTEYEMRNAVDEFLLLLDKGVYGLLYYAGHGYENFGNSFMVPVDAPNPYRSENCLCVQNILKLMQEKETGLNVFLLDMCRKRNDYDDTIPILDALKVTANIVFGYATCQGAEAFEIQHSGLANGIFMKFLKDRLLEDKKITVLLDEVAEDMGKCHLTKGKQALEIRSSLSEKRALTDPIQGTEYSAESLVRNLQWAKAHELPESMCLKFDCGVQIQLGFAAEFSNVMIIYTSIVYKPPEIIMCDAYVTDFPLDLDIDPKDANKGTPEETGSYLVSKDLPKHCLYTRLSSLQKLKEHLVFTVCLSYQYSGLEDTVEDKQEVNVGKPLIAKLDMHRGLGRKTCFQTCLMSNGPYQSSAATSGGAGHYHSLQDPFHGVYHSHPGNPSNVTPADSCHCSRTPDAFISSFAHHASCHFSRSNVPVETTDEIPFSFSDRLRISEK

OCI-Ly1 = assay: Antiproliferative activity against human OCI-Ly1 cells assessed as inhibition of cell growth incubated for 72 hrs by Celltiter-Glo luminescent assay; assay type: functional; in short: as §1
TMD8 = assay: Antiproliferative activity against human TMD8 cells assessed as inhibition of cell growth incubated for 72 hrs by Celltiter-Glo luminescent assay; assay type: functional; in short: as §1

| Compound | GI50 [1] [µM] | IC50 [2] [µM] | GI50 (OCI-Ly1) [µM] | GI50 (TMD8) [µM] | Activity (OCI-Ly1) |
| --- | --- | --- | --- | --- | --- |
| Cc1ccc(NC(=O)Nc2ccc3nc(N4CCN(C)CC4)cc(C)c3c2)cc1Cl | 5.56 | 16.6 | 11.2 | 5.56 | – |
| COc1ccc(NC(=O)c2sc(=S)n3c2[nH]c(=O)c2ccccc23)cc1 | – | > 25 | – | – | – |
| CSc1ccc2c(c1)N(CCC1CCCCN1C)c1ccccc1S2 (stereo unspecified) [THIORIDAZINE] | 6.6 | 4.1 | 13.4 | 5.9 | – |
| COc1ccccc1NC(=O)c1sc(=S)n2c1[nH]c(=O)c1ccc(Br)cc12 | – | 7.7 | – | – | – |
| Cc1ccc(S(=O)(=O)C2=C(O)C(=O)N(Cc3ccc(F)cc3)C2c2ccc(C(C)C)cc2)cc1 (stereo unspecified) | – | 13 | – | – | – |
| CCOc1ccc(OCC)c(NC(=O)c2sc(=S)n3c2[nH]c(=O)c2ccc(Cl)cc23)c1 | 12.1 | 4.7 | 25.6 | 12.1 | – |
| O=C(O)c1cccc(NC(=O)c2sc(=S)n3c2[nH]c(=O)c2cc(Br)ccc23)c1 | 12.4 | 14.9 | 23.7 | 23.7 | – |
| COC(=O)c1ccc2c(=O)[nH]c3c(C(=O)Nc4ccc(-c5ccccc5)cc4)sc(=S)n3c2c1 | 16 | 6.4 | 34 | 23 | – |
| COC(=O)c1ccc2c(=O)[nH]c3c(C(=O)Nc4cccc(Cl)c4[N+](=O)[O-])sc(=S)n3c2c1 | – | 3 | – | – | – |
| COc1ccc(OC)c(NC(=O)c2sc(=S)n(-c3cccc(C(F)(F)F)c3)c2NC(=O)CCl)c1 | 2.2 | 3.2 | 13.3 | 1.3 | – |
| COC(=O)c1ccc2c(=O)[nH]c3c(C(=O)Nc4ccc([N+](=O)[O-])cc4)sc(=S)n3c2c1 | – | 4.3 | – | – | – |
| COc1cc2c(=O)[nH]c3c(C(=O)Nc4cc(Cl)cc(Cl)c4)sc(=S)n3c2cc1OC | 2.2 | 14 | 14.2 | 6.3 | – |
| O=C(O)c1cccc(NC(=O)c2sc(=S)n3c2[nH]c(=O)c2ccc(Cl)cc23)c1 | 22.8 | 8.36 | 22.8 | 22.8 | – |
| COc1ccc(OC)c(NC(=O)c2sc(=S)n3c2[nH]c(=O)c2cc(F)c(F)cc23)c1 | – | 11.6 | – | – | – |
| COc1ccccc1NC(=O)c1sc(=S)n2c1[nH]c(=O)c1ccccc12 | – | > 25 | – | – | – |
| CCc1ccccc1NC(=O)c1sc(=S)n2c1[nH]c(=O)c1ccc(Cl)cc12 | – | 5.1 | – | – | – |
| CCc1ccccc1NC(=O)c1sc(=S)n2c1[nH]c(=O)c1cc(F)c(F)cc12 | – | 5.2 | – | – | – |
| COc1ccc(OC)c(NC(=O)c2sc(=S)n3c2[nH]c(=O)c2cc(Cl)ccc23)c1 | 14 | 3.2 | 28.1 | 12.4 | – |
| O=C(Nc1ccc(Cl)cc1)c1sc(=S)n2c1[nH]c(=O)c1ccccc12 | – | > 25 | – | – | – |
| O=C(Nc1cccc(Cl)c1[N+](=O)[O-])c1sc(=S)n2c1[nH]c(=O)c1ccc(Cl)cc12 | – | 4.4 | – | – | – |
| CCc1ccccc1NC(=O)c1sc(=S)n2c1[nH]c(=O)c1cc(Br)ccc12 | – | 4.4 | – | – | – |
| COc1ccc(OC)c(NC(=O)c2sc(=S)n3c2[nH]c(=O)c2ccc(F)cc23)c1 | – | 17 | – | – | – |
| Cc1ccc(NC(=O)c2sc(=S)n3c2[nH]c(=O)c2cc(Br)ccc23)c(C)c1 | 17 | 6.4 | 26 | 10 | – |
| COc1ccccc1CNC(=O)c1sc(=S)n2c1[nH]c(=O)c1cc(Cl)ccc12 | 40 | 6 | – | 40 | inactive |
| O=C(Nc1cc(Cl)cc(Cl)c1)c1sc(=S)n2c1[nH]c(=O)c1ccccc12 | 8 | 2.2 | 10 | 3.7 | – |
| Cc1ccc2c(c1)c(=O)[nH]c1c(C(=O)Nc3cc(Cl)ccc3C)sc(=S)n12 | 14 | 3.4 | 23 | 8 | – |

| Compound | GI50 [1] [µM] | IC50 [2] [µM] | GI50 (OCI-Ly1) [µM] | GI50 (TMD8) [µM] | Activity (OCI-Ly1) |
| --- | --- | --- | --- | --- | --- |
| COc1ccc(OC)c(NC(=O)c2sc(=S)n3c2[nH]c(=O)c2cc(Br)ccc23)c1 | 11.7 | 6.9 | 12.9 | 11 | – |
| COc1ccc(OC)c(NC(=O)c2sc(=S)n3c2[nH]c(=O)c2cc(OC)ccc23)c1 | – | > 25 | – | – | – |
| O=C(Nc1ccc([N+](=O)[O-])cc1)c1sc(=S)n2c1[nH]c(=O)c1ccccc12 | 14.3 | 6.7 | 21 | 4 | – |
| CCc1ccccc1NC(=O)c1sc(=S)n2c1[nH]c(=O)c1cc(C)ccc12 | 31.3 | 18.5 | 31.3 | 31.3 | – |
| O=C(Nc1cc(Cl)cc(Cl)c1)c1sc(=S)n2c1[nH]c(=O)c1cc(Br)ccc12 | 18.4 | 3.3 | 20.2 | 3.9 | – |
| COC(=O)c1ccc2c(=O)[nH]c3c(C(=O)Nc4ccc(Cl)c(Cl)c4)sc(=S)n3c2c1 | – | 6.9 | – | – | – |
| COc1cccc(NC(=O)c2sc(=S)n3c2[nH]c(=O)c2ccccc23)c1 | – | > 25 | – | – | – |
| Cc1ccccc1NC(=O)c1sc(=S)n2c1[nH]c(=O)c1ccc(Cl)cc12 | – | 11 | – | – | – |
| Cc1ccc2c(c1)c(=O)[nH]c1c(C(=O)Nc3ccccc3C)sc(=S)n12 | 24.7 | 21.1 | – | 24.7 | – |
| CCc1ccc(NC(=O)c2sc(=S)n3c2[nH]c(=O)c2ccccc23)cc1 | – | > 25 | – | – | – |
| O=C(Nc1ccccc1)c1sc(=S)n2c1[nH]c(=O)c1ccccc12 | – | > 25 | – | – | – |
| COc1ccc(OC)c(NC(=O)c2sc(=S)n3c2[nH]c(=O)c2ccc(Br)cc23)c1 | – | 18.8 | – | – | – |
| COc1ccc(OC)c(NC(=O)c2sc(=S)n3c2[nH]c(=O)c2ccc(OC)cc23)c1 | – | > 25 | – | – | – |
| COc1ccc(OC)c(NC(=O)c2sc(=S)n3c2[nH]c(=O)c2ccccc23)c1 | – | > 25 | – | – | – |
| O=C(Nc1ccccc1Cl)c1sc(=S)n2c1[nH]c(=O)c1ccccc12 | – | 20.4 | – | – | – |
| CCc1ccccc1NC(=O)c1sc(=S)n2c1[nH]c(=O)c1ccccc12 | – | 14.7 | – | – | – |
| COc1ccc(OC)c(NC(=O)c2sc(=S)n3c2[nH]c(=O)c2cc(OC)c(OC)cc23)c1 | – | > 25 | – | – | – |
| COc1cccc(CNC(=O)c2sc(=S)n3c2[nH]c(=O)c2cc(Cl)ccc23)c1 | 28.2 | 12.8 | – | 21.6 | – |
| COC(=O)c1ccc2c(=O)[nH]c3c(C(=O)Nc4cc(Cl)cc(Cl)c4)sc(=S)n3c2c1 | – | 2.5 | – | – | – |
| CCc1ccccc1NC(=O)c1sc(=S)n2c1[nH]c(=O)c1ccc(C(=O)OC)cc12 | – | 3.2 | – | – | – |
| O=C(Nc1ccc([N+](=O)[O-])cc1)c1sc(=S)n2c1[nH]c(=O)c1ccc(Cl)cc12 | – | 2.6 | – | – | – |
| CC(C)c1ccc(S(=O)(=O)Nc2ccc(N3CCC(Cc4ccccc4)CC3)cc2C(=O)O)cc1 | – | 12.3 | – | – | – |
| Cc1ccccc1C1CCN(c2ccc(NC(=O)c3ccc(Cl)cc3)c(C(=O)O)c2)C1 (stereo unspecified) | – | 12 | – | – | – |
| O=C(Nc1ccc(Cl)c(Cl)c1)c1sc(=S)n2c1[nH]c(=O)c1ccccc12 | – | > 25 | – | – | – |
| O=C(Nc1cc(Cl)cc(Cl)c1)c1sc(=S)n2c1[nH]c(=O)c1ccc(Cl)cc12 | – | 7.4 | – | – | – |
